IC50 data for twelve compounds are collected here from ChEMBL document CHEMBL4422683, “Synthesis of 2-,4,-6-, and/or 7-substituted quinoline derivatives as human dihydroorotate dehydrogenase (hDHODH) inhibitors and anticancer agents: 3D QSAR-assisted design” (Bioorg Med Chem Lett, 2019).

Experiment [1] concerns the target Dihydroorotate dehydrogenase (quinone), mitochondrial (Homo sapiens, UniProt Q02127). The experiment can be described thus: Inhibition of human recombinant N-terminal His-tagged DHODH (31 to 395 residues) expressed in Escherichia coli using DHO as substrate measured after 20 mins by DCPI dye-based assay.
Experiment [2] relates to MDA-MB-231. The experiment is described as follows: Antiproliferative activity against human MDA-MB-231 cells after 48 hrs by MTT assay. Format: functional, cell-based. Conditions: MDA-MB-231, 48 h. The procedure, abridged:
(§1)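 MTT antiproliferative screen on human colorectal adenocarcinoma HT-29 and breast cancer MDA-MB-231 cells. Cell growth inhibition IC50 was read from the dose-response curve.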
For orientation: Formazan colour is commonly taken as a measure of viable cells.

For experiment [3], the system named is HT-29. The experiment can be described thus: Antiproliferative activity against human HT-29 cells after 48 hrs by MTT assay. Format: functional, cell-based. Conditions: HT-29, 48 h. The procedure, abridged: as §1

Sequence of Dihydroorotate dehydrogenase (quinone), mitochondrial (Q02127 whole entry, the tested form may be a part): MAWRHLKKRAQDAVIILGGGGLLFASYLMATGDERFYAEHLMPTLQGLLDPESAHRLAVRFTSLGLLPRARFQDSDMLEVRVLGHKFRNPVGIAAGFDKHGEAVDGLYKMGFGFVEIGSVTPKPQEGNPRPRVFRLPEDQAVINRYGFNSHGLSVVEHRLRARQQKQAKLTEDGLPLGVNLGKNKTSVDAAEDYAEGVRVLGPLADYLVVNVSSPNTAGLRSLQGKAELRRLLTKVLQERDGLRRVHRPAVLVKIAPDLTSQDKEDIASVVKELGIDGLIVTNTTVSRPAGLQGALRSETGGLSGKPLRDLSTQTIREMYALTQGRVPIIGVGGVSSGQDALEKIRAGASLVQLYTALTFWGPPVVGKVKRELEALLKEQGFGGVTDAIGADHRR

In the case of `O=C(OCc1ccccc1)c1cc(-c2ccc(Cl)cc2)nc2cc(Cl)c(Cl)cc12`, the IC50 was 7.48 µM in experiment [1], over 100 µM in experiment [2] and 48.7 µM in experiment [3].

Consider `COc1ccc(-c2cc(COCc3ccccc3)c3cc(C)ccc3n2)cc1`, for which the IC50 in experiment [2] and in experiment [3] was over 100 µM throughout.

As for `COc1ccc(-c2cc(COCc3ccccc3)c3cc(Cl)c(Cl)cc3n2)cc1`, the concentration for half-maximal inhibition (IC50) in experiment [1] was 15.5 µM; in experiment [2], over 100 µM; in experiment [3] it was over 100 µM.

For the compound `Cc1ccc2nc(-c3ccc(F)cc3)cc(C(=O)OCc3ccccc3)c2c1`, the IC50 worked out at 1.56 µM in experiment [1], 13.2 µM in experiment [2] and 15.1 µM in experiment [3].

Regarding `COc1ccc(-c2cc(C(=O)OCc3ccccc3)c3cc(C)ccc3n2)cc1`, the results for the IC50 in experiment [1], in experiment [2] and in experiment [3] were 1.96 µM, 20.5 µM and 17.3 µM, respectively.

For the compound `Clc1ccc(-c2cc(COCc3ccccc3)c3cc(Cl)c(Cl)cc3n2)cc1`, the results for the IC50 in experiment [1], in experiment [2] and in experiment [3] were 1.22 µM, over 100 µM and 16.8 µM, respectively.

With `Cc1ccc2nc(-c3ccc(F)cc3)cc(COCc3ccccc3)c2c1`, the IC50 was 13.4 µM in experiment [1], over 100 µM in experiment [2] and over 100 µM in experiment [3].

Consider `Cc1ccc2nc(-c3ccc(Cl)cc3)cc(COCc3ccccc3)c2c1`, for which the IC50 in experiment [2] and in experiment [3] was over 100 µM in each case.

For the compound `COc1ccc(-c2cc(C(=O)OCc3ccccc3)c3cc(Cl)c(Cl)cc3n2)cc1`, the figures for the IC50 in experiment [1], in experiment [2] and in experiment [3] were 3.34 µM, 39.2 µM and 42.2 µM, respectively.

Take `Cc1ccc2nc(-c3ccc(Cl)cc3)cc(C(=O)OCc3ccccc3)c2c1`: the IC50 was 7.37 µM in experiment [1], over 100 µM in experiment [2] and over 100 µM in experiment [3].

As for `Cc1c(-c2ccc(-c3ccccc3F)cc2)nc2ccc(F)cc2c1C(=O)O` [BREQUINAR SODIUM], the IC50 in experiment [2] worked out at 12.5 µM; in experiment [3] it was 14 µM.

`CC(=O)O[C@H]1C(=O)[C@@]2(C)[C@H]([C@H](OC(=O)c3ccccc3)[C@]3(O)C[C@H](OC(=O)[C@H](O)[C@@H](NC(=O)c4ccccc4)c4ccccc4)C(C)=C1C3(C)C)[C@]1(OC(C)=O)CO[C@@H]1C[C@@H]2O` [PACLITAXEL]: the IC50 in experiment [2] was 13.2 µM; in experiment [3], 14.6 µM.

The term IC50 denotes the concentration needed to halve the response being measured.
